Measurements published in ChEMBL document CHEMBL3608301, “Phenolic Compounds from Atriplex littoralis and Their Radiation-Mitigating Activity” (J Nat Prod, 2015).

Columns and labels:
[1] = test system: PBL; assay: Radioprotective activity in 2-Gy gamma irradiated human PBL assessed as frequency of micronuclei at 1.8 uM treated for 2 to 19 hrs followed by compound washout measured after 72 hrs by cytochalasin-B-blocked micronucleus assay relative to control; assay type: functional
Outline: (§1)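 Venous blood from five healthy male volunteers was γ-irradiated at 2 Gy (0.45 Gy/min) at room temperature and cultured. Compounds (0.8−7.4 μM final) were added 2 to 19 h after irradiation, at 37 °C. Cultures were then rinsed and moved to fresh RPMI 1640 for 72 h. Cytokinesis-block micronucleus assay: ≥1000 binucleated cells scored per sample (Countryman–Heddle criteria). Controls were non-treated irradiated cultures; one-way ANOVA with Tukey test.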

[2] = test system: PBL; assay: Radioprotective activity in 2-Gy gamma irradiated human PBL assessed as binucleated cells with micronuclei at 1.8 uM treated for 2 to 19 hrs followed by compound washout measured after 72 hrs by cytochalasin-B-blocked micronucleus assay (reference value: 15.5 +/- 0.6%); assay type: functional; outline: as §1
[3] = test system: PBL; assay: Toxicity in 2-Gy gamma irradiated human PBL assessed as cytokinesis-block proliferation index at 3.7 uM treated for 2 to 19 hrs followed by compound washout measured after 72 hrs (reference value: 1.6 +/- 0.1); assay type: cell-based
[4] = test system: PBL; assay: Radioprotective activity in 2-Gy gamma irradiated human PBL assessed as frequency of micronuclei at 7.4 uM treated for 2 to 19 hrs followed by compound washout measured after 72 hrs by cytochalasin-B-blocked micronucleus assay relative to control; assay type: functional; outline: as §1
[5] = test system: PBL; assay: Radioprotective activity in 2-Gy gamma irradiated human PBL assessed as incidence of micronuclei in binucleated cells at 3.7 uM treated for 2 to 19 hrs followed by compound washout measured after 72 hrs by cytochalasin-B-blocked micronucleus assay (reference value: 1.2 +/- 0.03); assay type: functional; outline: as §1
[6] = test system: PBL; assay: Radioprotective activity in 2-Gy gamma irradiated human PBL assessed as binucleated cells with micronuclei at 7.4 uM treated for 2 to 19 hrs followed by compound washout measured after 72 hrs by cytochalasin-B-blocked micronucleus assay (reference value: 15.5 +/- 0.6%); assay type: functional; outline: as §1
[7] = test system: PBL; assay: Radioprotective activity in 2-Gy gamma irradiated human PBL assessed as incidence of micronuclei in 1000 binucleated cells at 3.7 uM treated for 2 to 19 hrs followed by compound washout measured after 72 hrs by cytochalasin-B-blocked micronucleus assay (reference value: 183 +/- 9.6); assay type: functional
Outline: (§2)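 Venous blood from five healthy male volunteers was gamma-irradiated at 2 Gy (0.45 Gy/min) at room temperature, then cultured. Compounds (0.8–7.4 μM final) were added after irradiation for 19 h at 37 °C. Cells were rinsed and moved to fresh RPMI 1640 for 72 h. At least 1000 binucleated cells per sample were scored for micronuclei and CBPI calculated. Analysis used one-way ANOVA with Tukey test.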

[8] = test system: PBL; assay: Radioprotective activity in 2-Gy gamma irradiated human PBL assessed as incidence of micronuclei in 1000 binucleated cells at 1.8 uM treated for 2 to 19 hrs followed by compound washout measured after 72 hrs by cytochalasin-B-blocked micronucleus assay (reference value: 183 +/- 9.6); assay type: functional; outline: as §1
[9] = test system: PBL; assay: Radioprotective activity in 2-Gy gamma irradiated human PBL assessed as incidence of micronuclei in binucleated cells at 7.4 uM treated for 2 to 19 hrs followed by compound washout measured after 72 hrs by cytochalasin-B-blocked micronucleus assay (reference value: 1.2 +/- 0.03); assay type: functional; outline: as §1
[10] = test system: PBL; assay: Radioprotective activity in 2-Gy gamma irradiated human PBL assessed as binucleated cells with micronuclei at 3.7 uM treated for 2 to 19 hrs followed by compound washout measured after 72 hrs by cytochalasin-B-blocked micronucleus assay (reference value: 15.5 +/- 0.6%); assay type: functional; outline: as §1
[11] = test system: PBL; assay: Radioprotective activity in 2-Gy gamma irradiated human PBL assessed as incidence of micronuclei in binucleated cells at 1.8 uM treated for 2 to 19 hrs followed by compound washout measured after 72 hrs by cytochalasin-B-blocked micronucleus assay (reference value: 1.2 +/- 0.03); assay type: functional; outline: as §1
[12] = test system: PBL; assay: Radioprotective activity in 2-Gy gamma irradiated human PBL assessed as incidence of micronuclei in 1000 binucleated cells at 7.4 uM treated for 2 to 19 hrs followed by compound washout measured after 72 hrs by cytochalasin-B-blocked micronucleus assay (reference value: 183 +/- 9.6); assay type: functional; outline: as §2
[13] = test system: PBL; assay: Radioprotective activity in 2-Gy gamma irradiated human PBL assessed as frequency of micronuclei at 3.7 uM treated for 2 to 19 hrs followed by compound washout measured after 72 hrs by cytochalasin-B-blocked micronucleus assay relative to control; assay type: functional; outline: as §1
[14] = test system: PBL; assay: Toxicity in 2-Gy gamma irradiated human PBL assessed as cytokinesis-block proliferation index at 1.8 uM treated for 2 to 19 hrs followed by compound washout measured after 72 hrs (reference value: 1.6 +/- 0.1); assay type: cell-based
[15] = test system: PBL; assay: Toxicity in 2-Gy gamma irradiated human PBL assessed as cytokinesis-block proliferation index at 7.4 uM treated for 2 to 19 hrs followed by compound washout measured after 72 hrs (reference value: 1.6 +/- 0.1); assay type: cell-based
[16] = test system: PBL; assay: Radioprotective activity in 2-Gy gamma irradiated human PBL assessed as incidence of micronuclei in 1000 binucleated cells at 7 uM treated for 2 to 19 hrs followed by compound washout measured after 72 hrs by cytochalasin-B-blocked micronucleus assay (reference value: 183 +/- 9.6); assay type: functional; outline: as §1
[17] = test system: PBL; assay: Radioprotective activity in 2-Gy gamma irradiated human PBL assessed as binucleated cells with micronuclei at 3.5 uM treated for 2 to 19 hrs followed by compound washout measured after 72 hrs by cytochalasin-B-blocked micronucleus assay (reference value: 15.5 +/- 0.6%); assay type: functional; outline: as §1
[18] = test system: PBL; assay: Toxicity in 2-Gy gamma irradiated human PBL assessed as cytokinesis-block proliferation index at 3.5 uM treated for 2 to 19 hrs followed by compound washout measured after 72 hrs (reference value: 1.6 +/- 0.1); assay type: cell-based
[19] = test system: PBL; assay: Radioprotective activity in 2-Gy gamma irradiated human PBL assessed as incidence of micronuclei in 1000 binucleated cells at 3.5 uM treated for 2 to 19 hrs followed by compound washout measured after 72 hrs by cytochalasin-B-blocked micronucleus assay (reference value: 183 +/- 9.6); assay type: functional; outline: as §1
[20] = test system: PBL; assay: Radioprotective activity in 2-Gy gamma irradiated human PBL assessed as frequency of micronuclei at 7 uM treated for 2 to 19 hrs followed by compound washout measured after 72 hrs by cytochalasin-B-blocked micronucleus assay relative to control; assay type: functional; outline: as §1
[21] = test system: PBL; assay: Toxicity in 2-Gy gamma irradiated human PBL assessed as cytokinesis-block proliferation index at 7 uM treated for 2 to 19 hrs followed by compound washout measured after 72 hrs (reference value: 1.6 +/- 0.1); assay type: cell-based
[22] = test system: PBL; assay: Radioprotective activity in 2-Gy gamma irradiated human PBL assessed as incidence of micronuclei in binucleated cells at 3.5 uM treated for 2 to 19 hrs followed by compound washout measured after 72 hrs by cytochalasin-B-blocked micronucleus assay (reference value: 1.2 +/- 0.03); assay type: functional; outline: as §1
[23] = test system: PBL; assay: Radioprotective activity in 2-Gy gamma irradiated human PBL assessed as incidence of micronuclei in binucleated cells at 7 uM treated for 2 to 19 hrs followed by compound washout measured after 72 hrs by cytochalasin-B-blocked micronucleus assay (reference value: 1.2 +/- 0.03); assay type: functional; outline: as §1
[24] = test system: PBL; assay: Radioprotective activity in 2-Gy gamma irradiated human PBL assessed as binucleated cells with micronuclei at 7 uM treated for 2 to 19 hrs followed by compound washout measured after 72 hrs by cytochalasin-B-blocked micronucleus assay (reference value: 15.5 +/- 0.6%); assay type: functional; outline: as §1
[25] = test system: PBL; assay: Radioprotective activity in 2-Gy gamma irradiated human PBL assessed as frequency of micronuclei at 3.5 uM treated for 2 to 19 hrs followed by compound washout measured after 72 hrs by cytochalasin-B-blocked micronucleus assay relative to control; assay type: functional; outline: as §1

OC[C@H]1O[C@@H](Oc2ccc(O)cc2)[C@H](O)[C@@H](O)[C@@H]1O [ARBUTIN]
Activity [1]: 104.5%
Activity [2]: 15.1%
Activity [3]: 1.8
Activity [4]: 107.8%
Activity [5]: 1.3
Activity [6]: 15.8%
Activity [7]: 189.3
Activity [8]: 191.2
Activity [9]: 1.2
Activity [10]: 15%
Activity [11]: 1.3
Activity [12]: 197.2
Activity [13]: 103.4%
Activity [14]: 1.7
Activity [15]: 1.6

OC[C@H]1O[C@@H](OCc2ccc(O)cc2)[C@H](O)[C@@H](O)[C@@H]1O
Activity [16]: 159.2
Activity [1]: 85.5%
Activity [17]: 13.1%
Activity [18]: 1.8
Activity [2]: 13.1%
Activity [8]: 156.4
Activity [19]: 155.7
Activity [20]: 87%
Activity [11]: 1.2
Activity [21]: 1.7
Activity [22]: 1.2
Activity [23]: 1.2
Activity [14]: 1.7
Activity [24]: 13.6%
Activity [25]: 85.1%
